TNAP inh hiacc = inhibitors of human TNAP at high phosphate acceptor concentration; purified TNAP, CDP-star luminescence, 1 M DEA; inhibition, % at 20 µM; AID 1135; actives 0.03% (n = 200,000); P05186;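 active = over 50% inhibition of tissue-nonspecific alkaline phosphatase at 20 µM in the single-dose screen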;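 also: plate controls were DMSO wells for no effect and EDTA-quenched wells as full inhibition for full effect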
Target sequence (P05186 whole entry, looked up): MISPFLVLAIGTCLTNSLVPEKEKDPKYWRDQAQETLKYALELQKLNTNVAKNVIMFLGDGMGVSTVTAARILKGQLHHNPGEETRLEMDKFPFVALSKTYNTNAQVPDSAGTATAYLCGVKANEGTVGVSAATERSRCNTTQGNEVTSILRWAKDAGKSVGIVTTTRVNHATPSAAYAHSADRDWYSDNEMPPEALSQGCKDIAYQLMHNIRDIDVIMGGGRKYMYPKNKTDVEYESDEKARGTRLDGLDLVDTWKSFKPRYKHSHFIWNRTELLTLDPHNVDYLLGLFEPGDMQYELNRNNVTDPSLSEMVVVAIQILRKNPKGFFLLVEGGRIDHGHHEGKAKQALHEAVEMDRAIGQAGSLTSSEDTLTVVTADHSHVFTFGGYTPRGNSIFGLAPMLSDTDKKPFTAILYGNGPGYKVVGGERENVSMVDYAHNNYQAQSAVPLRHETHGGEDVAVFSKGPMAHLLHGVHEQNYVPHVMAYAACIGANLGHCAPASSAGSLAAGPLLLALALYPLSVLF
PTEN del growth = suppresses growth of cells with PTEN deletion. HCT116 PTEN-null viability, CellTiter-Glo, 60 h; stronger effect = lower value. viability, % at 10 µM. actives 1.2% (n = 140,000). AID 827;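 active = viability at or below a set limit, 4 SD under the median of all tested compounds, cut at about 3.7% in these data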;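 also: PTEN knockout HCT116 line with beta catenin targeted HCT116 as companion control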
TNAP inh noacc = blocks human TNAP activity with no phosphate acceptor present | P05186 | inhibition, % at 20 µM | actives 0.26% (n = 200,000) | purified TNAP, CDP-star luminescence, 30 min;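 active = tissue-nonspecific alkaline phosphatase inhibition above about 50% at 20 µM in the single-dose screen, limit read from the data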;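 also: 0% = DMSO negative control and 100% = EDTA positive control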
TNAP act hiacc = activators of human TNAP at high phosphate acceptor concentration. activation factor at 20 µM. P05186. purified TNAP, CDP-star luminescence, 1 M DEA, 30 min; stronger effect = higher value; 0 = EDTA background, 1 = DMSO-only activity. 200,000 tested, under 10 active. AID 1136;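 active = activation factor at least 2 at 20 µM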
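Measured by: Luminescent substrate turnover signal | Test system: Human TNAP | Input: TNAP 1/800 final | Dosing: 20 µM single point | Schedule: 30 min, room temperature | Controls: EDTA wells as negative control, DMSO wells as positive control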
HCT116 bCat-KO = beta-catenin-lacking colon tumor cell growth suppression | HCT116 beta-catenin knockout viability, CellTiter-Glo, 60 h; stronger effect = lower value | viability, % at 10 µM | actives 1.5% (n = 140,000);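 active = viability at or under a set limit, the compound median less 4 SD, cut at about 6% in these data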;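 also: 0% = Hyamine 1622 control at 20 µM and 100% = untreated cell control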
L major viab = Leishmania major promastigote growth inhibition; Leishmania major promastigotes, resazurin fluorescence viability; inhibition, % at 10 µM; actives 9% (n = 200,000); in the data active = inhibition above about 50%;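 also: promastigotes grown with compound for 44 hours at 28 °C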
Active calls of the source: *; . = no result shown. Compounds with a hit are over-represented: about 9.6% of the library has one in this group of screens.

SMILES	TNAP inh hiacc	PTEN del growth	TNAP inh noacc	TNAP act hiacc	HCT116 bCat-KO	L major viab
COc1cccc2cc(C(C)N(CCCN3CCOCC3)C(=S)Nc3ccccc3C)oc12 (centres undefined)	-5	.	-8	1.1	.	40
Brc1ccc(Oc2ncc(CN3CCOCC3)s2)cc1	0	88	-2	1	92	90*
CCC(=O)n1nc(-c2ccccc2)nc1N	-6	91	40	1.1	83	-3
O=C(Cn1cnc2c(nnn2-c2cccc(Cl)c2)c1=O)NCc1ccccc1	-10	.	-14	1.1	.	-8
CC(NCc1ccc(OCc2ccc(Cl)cc2)cc1)C(O)c1ccccc1 (centres undefined)	-4	.	-12	1	.	100*
CCN(CC)CCOc1c(C)cccc1Cl	1	.	1	1	.	-6
O=C(C1=C[C@H](c2ccc(C(F)(F)F)cc2)C[C@H](OCc2ccc(CO)cc2)O1)N1CCN(Cc2ccc3c(c2)OCO3)CC1	0	.	3	1	.	45
CCc1sc(/C=C(/C#N)C(N)=S)cc1[N+](=O)[O-]	12	.	-13	0.9	.	12
O=C(/C=C1\NC2(CCCC2)Cc2ccccc21)C(=O)N/N=C/c1ccccc1O	21	5	-72	0.8	7	99*
CCn1cc(/C=N/NC(=O)c2cc3c(ccc4ccccc43)o2)c2ccccc21	-9	58	-12	1.1	57	100*
Cc1ccc(-c2cc(C(=O)N/N=C/c3c(C)nn(C)c3C)c3ccccc3n2)cc1C	-5	84	-4	1.1	78	82*
CC(C)CNC(=O)COC(=O)CCC(=O)c1ccc(Cl)cc1	-1	.	-6	1	.	-8
CCC(=O)Nc1cccc(NC(=S)NC(=O)c2ccccc2)c1	-9	86	1	1.1	82	5
Cc1cc2cc(CN(Cc3cccs3)C(=S)NCC3CCCO3)c(=O)[nH]c2cc1C (centres undefined)	-6	87	-14	1.1	97	96*
O=C(Nc1ccc(-c2nc3ccccc3[nH]2)cc1)c1ccc2c(c1)OCO2	-2	2.5*	-7	1	2.6*	5
C=CCc1ccc(OCC(O)CO)c(OC)c1 (centres undefined)	-2	105	-9	1	98	0
CCn1c(COc2cccc3cccnc23)nnc1SC(F)F	-2	.	-10	1	.	83*
CCOc1ccc(C(=O)CCN2CCCCCC2)cc1	-9	90	-12	1.1	87	100*
CC1(C)CC(=O)/C(=C(/O)CCCN2C(=O)c3ccccc3C2=O)C(=NC(C)(C)C)C1	-1	.	-9	1	.	-2
Cc1cccc(NCc2ccc(O)c3ncccc23)c1	-2	.	-14	1	.	-4
CCN1CCN(S(=O)(=O)c2cc(OC)c(Cl)cc2OC)CC1	2	94	-8	1	100	-2
C=CCNCCCCOc1ccc(Br)cc1C	-2	75	-3	1	78	99*
CC1CCC(N2CCN(S(C)(=O)=O)CC2)CC1 (centres undefined)	-7	101	-13	1.1	102	89*
Cn1c(N2CCOCC2)c(/C=N/OC(=O)c2cccnc2Cl)c2ccccc21	2	.	-1	1	.	100*
c1ccc2c(Nc3nc(N4CCOCC4)c4ccccc4n3)cccc2c1	-6	48	-4	1.1	62	88*
SMILES	TNAP inh hiacc	PTEN del growth	TNAP inh noacc	TNAP act hiacc	HCT116 bCat-KO	L major viab
COc1ccc(N(C)S(=O)(=O)c2cccc(C(=O)Nc3ccc4c(c3)OCCO4)c2)cc1	-4	.	-12	1	.	5
COc1ccccc1NC(c1cccnc1)c1ccc2cccnc2c1O (centres undefined)	-5	49	-42	1	49	3
CC1(C)CC(=O)C2=C(C1)OC(N)=C(C#N)C2c1ccccc1 (centres undefined)	-7	82	-6	1.1	95	-3
Cc1ccc(OC(C)C(=O)Nc2ccc(C)c(S(=O)(=O)Nc3ccc(C)cc3C)c2)cc1 (centres undefined)	-2	55	-11	1	60	67*
COc1ccc(S(=O)(=O)N2CCN(Cc3cccc(Cl)c3)CC2)cc1	1	86	-1	1	87	1
COc1ccc(Br)cc1/C(C)=N/NC1=NCCN1	-2	52	-1	1	45	52*
COc1ccc(C2C(C(=O)OC3CCCCC3)=C(C)Nc3nnnn32)c(OC)c1OC (centres undefined)	-4	69	-2	1	66	91*
O=C1c2ccccc2NC(c2c(Cl)cccc2Cl)N1Cc1ccccc1 (centres undefined)	-11	58	-14	1.1	63	56*
Cc1cc(C)nc(NN2C(=O)/C(=C/c3ccc(O)cc3)SC2=S)n1	43	87	94*	0.6	84	5
Cc1nn2c(CN(C(=O)CN3CCOCC3)c3ccccc3)nnc2c2ccccc12	-2	100	-24	1	95	-2
CCOC(=O)c1ccc(NC(=O)Nc2ccc(OC)c(OC)c2)cc1	-7	75	-20	1.1	71	58*
CCOc1ccc(-n2c(-c3ccc(OC)cc3)c[n+]3c2CCCCC3)cc1	-3	11	-11	1	9	100*
COc1ccc(NC(=S)N(CCCN2CCCCC2)Cc2cccs2)cc1	2	99	15	1	96	83*
Cc1ccccc1NC(=S)NC(=O)CCc1ccccc1	-6	100	-9	1.1	94	100*
COc1ccc(OC)c(S(=O)(=O)Nc2cccc(F)c2)c1	-3	91	-6	1	95	97*
Cc1cccc2c1[nH]c1nc(N/N=C\c3ccco3)nnc12	-2	110	-14	1	99	61*
CC1(C)CC2CC(C)(CN2S(=O)(=O)c2ccc(C(=O)Nc3cc(S(=O)(=O)N4CCOCC4)ccc3Cl)cc2)C1 (centres undefined)	-4	90	-5	1	67	99*
COc1ccc(Nc2nc(Cl)nc(N3CCN(c4ccc(OC)cc4)CC3)n2)cc1	-1	.	-4	1	.	53*
COC(=O)COc1ccccc1/C=C1/NC(=O)NC1=O	-5	107	-10	1.1	93	53*
COc1cc(OC)cc(C(=O)N[C@H](C(=O)OCC(=O)Nc2ccc(F)c(F)c2)C(C)C)c1	-7	92	-7	1.1	92	2
Cc1c(NC(=O)c2cc3ccccc3o2)c(=O)n(-c2ccccc2)n1C	-4	95	-3	1	93	-1

Compound activity deposited in PubChem BioAssay by several laboratories.
